Each structure is given as a SMILES string. About 740 (0.21%) of roughly 350,000 compounds were called active. Many of the other results were omitted from the sample, so actives are more common in it than they were. Values without a mark were called inactive.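 The calls were made as follows: active = every replicate reaching activation of at least 50%, whatever the mean replicate activation; inconclusive = replicates that disagree or another doubt; inactive = the rest.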

The nature of the assay: increased acetylated PGC1a in cells – cell-based, U2OS, AlphaScreen, signal-increasing mode, PGC1a modulator project, primary screen (AID 651723). The following applies: U2OS PGC1a acetylation AlphaScreen, overnight; at 15.6 µM; stronger effect = higher value. The essentials: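 Test system: U2OS cells expressing flag-PGC1a plus GCN5; Amount: 7000 U2OS cells per well; Compound: single test concentration per compound; Incubation: compound overnight at 37 °C, each detection step 1 h RT; Signal: AlphaScreen lysate read.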
For orientation: Bead proximity is the source of the signal in Alpha formats.
Take `O=C1CN(S(=O)(=O)Cc2ccccc2)C[C@@H]2[C@@H](c3ccc(C#Cc4cccc(F)c4)cc3)[C@@H](CO)N12`: the activation is 60.3% (active).

In the case of `Cc1cccc(NC(=O)c2ccc([N+](=O)[O-])o2)c1`, the activation was 149% (active).

As to `Cc1ccc(-c2c[n+](CC(=O)Nc3ccccc3)c3n2CCC3)cc1`, the activation was -43.3%.

Regarding `CC(=O)NC1CCN(CC(=O)Nc2nccs2)CC1`, the activation was -50.3%.

Consider `Cc1cc(C)n(-c2nc(O)cc(=O)[nH]2)n1`, for which the activation was -36.3%.

Regarding `Cc1ccc(S(=O)(=O)Nc2ccc3c(c2)C(=O)N([C@H](C)CO)C[C@H](C)[C@H](CN(C)C(=O)NC(C)C)OCCCC[C@@H](C)O3)cc1`, the activation is -41.5%.

As for `Clc1ccc(-c2nnc(-c3ccccc3)nc2N2CCSCC2)cc1`, the activation was 80.9% (active).

Consider `Cc1nc2ccccc2c(=O)n1NC(=O)c1ccc(Cl)c([N+](=O)[O-])c1`, for which the activation is -44.8%.

Consider `C[C@@H]1CCCCO[C@@H](CN(C)CC2CC2)[C@@H](C)CN([C@H](C)CO)C(=O)c2cc(NC(=O)C3CCCCC3)ccc2O1`, for which the activation was -52.5%.

Consider `O=[N+]([O-])c1ccc(C=Nc2ccc(Cl)cc2Cl)s1`, for which the activation is 68.4% (active).

For the compound `Cc1nc(SCC(=O)NC2CCCC2)[nH]c(=O)c1C`, the activation was -42.3%.

`COc1ccc(C(=O)Nc2nc(-c3ccc(OC)cc3)c(-c3ccc([N+](=O)[O-])cc3)s2)cc1`: the activation is 55.6% (active).

With `CC(C)c1cc(C(=O)N/N=C/C(Br)=C/c2ccccc2)n[nH]1`, the activation is 125% (active).

As for `O=C(Cc1ccccc1)N1N=C(c2ccncc2)CC1(O)C(F)(F)F` (centres undefined), the activation is -50%.

For the compound `CC(C)CCNc1nc(N2CCCC2)c2c(c1C#N)CCN(C)C2`, the activation was 102% (active).

On to `C[C@@H]1CCCCO[C@@H](CN(C)CC2CC2)[C@H](C)CN([C@H](C)CO)C(=O)c2cc(NS(=O)(=O)c3ccccc3)ccc2O1`, for which the activation is -56.4%.

In the case of `Cc1csc(NC(=O)NC2(C(F)(F)F)Oc3ccccc3O2)n1`, the activation was 74.6% (active).

For the compound `N#Cc1ccc(-c2ccc(C3[C@@H]4CN(S(=O)(=O)c5ccc(F)cc5)C[C@H]3N4)cc2)cc1` (some centres undefined), the activation is -58.1%.

As to `N#Cc1ccc(-c2ccc([C@@H]3[C@H]4CNC[C@@H]3N4Cc3ccc4c(c3)OCO4)cc2)cc1`, the activation was -48.1%.

For the compound `NC(=O)Cc1ccc2c(c1)[nH]c1ccccc12`, the activation is 116% (active).

As to `Cn1c2c(c(=O)n(C)c1=O)C(c1cccc(F)c1)C(C#N)=C(N)O2` (centres undefined), the activation was -80.9%.

In the case of `Cc1oc2c(c1C(=O)N1CCOCC1)C(=O)c1ccccc1C2=O`, the activation is -42.9%.

Regarding `C[C@H](CO)N1C[C@H](C)[C@@H](CN(C)Cc2cccnc2)Oc2cc(C3=CCCC3)ccc2S1(=O)=O`, the activation is -50.5%.

As for `CC1(C)CCSC(/C=C/c2ccccc2)=N1`, the activation is 183% (active).

The record behind these values is PubChem BioAssay AID651723 (Broad Institute, 2012).
